Source: ChEMBL document CHEMBL2040770, “Finger loop inhibitors of the HCV NS5b polymerase. Part II. Optimization of tetracyclic indole-based macrocycle leading to the discovery of TMC647055” (Bioorg Med Chem Lett, 2012)

Assays:
[1] = Metabolic stability in human liver microsomes assessed as compound metabolized at 5 uM after 15 mins; assay type: ADME, Microsome; settings: read-out: Drug metabolism
Method in brief: (§1)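 Rat or human liver microsomes incubated with compound at 5 µM for 15 min. Stability is given as % of compound metabolized.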

[2] = Metabolic stability in rat liver microsomes assessed as compound metabolized at 5 uM after 15 mins; assay type: ADME, Microsome; settings: read-out: Drug metabolism; method in brief: as §1
Hepatitis C virus = assay: Antiviral activity against Hepatitic C virus genotype 1b clone ET infected in human Huh7 replicon cells after 72 hrs by luciferase reporter gene assay; assay type: functional, organism-based, Hepacivirus hominis; settings: Huh-7, 72 h
[3] = Selectivity index, ratio of CC50 for human Huh7 cells to EC50 for Hepatitic C virus genotype 1b clone ET; assay type: toxicity, cell-based, Huh-7; settings: read-out: Ratio CC50/EC50
Method in brief: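 Selectivity index computed in Huh-7 cells as CC50/EC50.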

[4] = Cmax in Sprague-Dawley rat at 10 mg/kg, po; assay type: ADME, organism-based; set-up: dose 10 mg/kg, route oral; settings: in vivo
Method in brief: (§2)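 Male Sprague–Dawley rats (n = 3) given a single iv dose of 2 mg/kg in PEG400/saline 70:30 and a single oral dose of 10 mg/kg in PEG400/2% vitamin E-TPGS. Plasma kinetics were followed to give plasma clearance, Cmax and oral bioavailability.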

[5] = Drug uptake in Sprague-Dawley rat liver at 10 mg/kg, po measured after 7 hrs; assay type: ADME, organism-based; set-up: dose 10 mg/kg, route oral; settings: read-out: Drug uptake
Method in brief: (§3)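 Male Sprague–Dawley rats (n = 3) received a single oral dose of 10 mg/kg in PEG400/2% vitamin E-TPGS. Liver concentration was measured 7 h post-dosing, and the liver/plasma concentration ratio was taken at that same 7 h time point.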

[6] = Ratio of drug uptake in Sprague-Dawley rat liver to plasma at 10 mg/kg, po measured after 7 hrs; assay type: ADME, organism-based; set-up: dose 10 mg/kg, route oral; method in brief: as §3
[7] = Oral bioavailability in Sprague-Dawley rat at 10 mg/kg; assay type: ADME, organism-based; settings: in vivo; method in brief: as §2
[8] = Clearance in Sprague-Dawley rat at 2 mg/kg, iv and 10 mg/kg, po; assay type: ADME, organism-based; settings: in vivo; method in brief: as §2
[9] = AUC (0 to infinity) in dog at 10 mg/kg, po; assay type: ADME, organism-based, Canis lupus familiaris; set-up: time infinity, dose 10 mg/kg, route oral; settings: plasma
Method in brief: (§4)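 Dogs given a single oral dose of 10 mg/kg. Peak plasma concentration and plasma AUC extrapolated to infinity were determined, reported in µM and µM h.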

[10] = Plasma clearance in dog at 10 mg/kg, po; assay type: ADME, organism-based, Canis lupus familiaris; set-up: dose 10 mg/kg, route oral
[11] = Oral bioavailability in dog at 10 mg/kg; assay type: ADME, organism-based, Canis lupus familiaris; settings: in vivo
Canis familiaris = assay: Volume of distribution at steady state in dog at 10 mg/kg, po; assay type: ADME, organism-based, Canis lupus familiaris; set-up: dose 10 mg/kg, route oral; settings: in vivo
Rattus norvegicus = organism: Rattus norvegicus; assay: Drug metabolism in Sprague-Dawley rat assessed as reactive acyl glucuronides formation; assay type: ADME, organism-based; settings: in vivo
[12] = Inhibition of cytochrome P450; assay type: ADME
[13] = Cmax in dog at 10 mg/kg, po; assay type: ADME, organism-based, Canis lupus familiaris; set-up: dose 10 mg/kg, route oral; settings: in vivo; method in brief: as §4

Compound | metabolised at 0.25 h, 5 µM [1] [%] | metabolised at 0.25 h, 5 µM [2] [%] | EC50 (Hepatitis C virus) [nM] | selectivity ratio [3] | concentration at 7 h [5] [ng/mL] | Kp at 7 h [6] | bioavailability [7] [%] | clearance [8] [mL/min/kg] | also measured
COc1ccc2c(c1)C=C1Cn3c-2c(C2CCCCC2)c2ccc(cc23)C(=O)NS(=O)(=O)N(C)CCCCNC1=O | 20 | 13 | 912 | > 40 |  |  |  |  | 
COc1ccc2c(c1)C=C1Cn3c-2c(C2CCCCC2)c2ccc(cc23)C(=O)NS(=O)(=O)N(C(C)C)CCCCN(C)C1=O | 80 | 12 | 330 | > 100 |  |  |  |  | 
COc1ccc2c(c1)C=C1Cn3c-2c(C2CCCCC2)c2ccc(cc23)C(=O)NS(=O)(=O)N(C)CCCCN(C)C1=O | 56 | 26 | 82 | > 330 | 5000 | 23 | 76 | 40 | Cmax [4]: 800 ng/mL
COc1ccc2c(c1)C[C@@H]1Cn3c-2c(C2CCCCC2)c2ccc(cc23)C(=O)NS(=O)(=O)N(C)CCOCCN(C)C1=O | 63 | 42 |  |  | 898 | 22 | 15 | 53.3 | 
CN1CCCCN(C)S(=O)(=O)NC(=O)c2ccc3c(C4CCCCC4)c4n(c3c2)CC(=Cc2ccc(Cl)cc2-4)C1=O | 29 | 30 | 14500 | > 2 |  |  |  |  | 
COc1ccc2c(c1)C=C1Cn3c-2c(C2CCCCC2)c2ccc(cc23)C(=O)NS(=O)(=O)N(C)CCCN(C)C1=O | 18 | 28 | 680 | 72 |  |  |  |  | 
COc1ccc2c(c1)C=C1Cn3c-2c(C2CCCCC2)c2ccc(cc23)C(=O)NS(=O)(=O)NCCCCN(C)C1=O | 27 | 25 | 550 | > 58 |  |  |  |  | 
CN1CCOCCN(C)S(=O)(=O)NC(=O)c2ccc3c(C4CCCCC4)c4n(c3c2)CC(=Cc2cc(Cl)ccc2-4)C1=O | 16 | 22 | 280 | 150 |  |  |  |  | 
COc1ccc2c(c1)C1C[C@]13Cn1c-2c(C2CCCCC2)c2ccc(cc21)C(=O)NS(=O)(=O)N(C)CCOCCN(C)C3=O (stereo not given in full) | 95 | 72 | 40 |  | 3200 | 38 | 51 | 86.7 | 
CCN(CC)C1CCN(C(=O)Cn2c(-c3ccc(Cl)cc3)c(C3CCCCC3)c3ccc(C(=O)O)cc32)CC1 |  |  | 127 |  |  |  |  |  | 
COc1ccc2c(c1)C=C1Cn3c-2c(C2CCCCC2)c2ccc(cc23)C(=O)NS(=O)(=O)N2CCN(CCNC1=O)CC2 | 10 | 16 | 860 | > 40 |  |  |  |  | 
COc1ccc2c(c1)C=C1Cn3c-2c(C2CCCCC2)c2ccc(cc23)C(=O)NS(=O)(=O)N(C)CCOCCN(C)C1=O [TMC-647055] | 35 | 30 | 82 | > 300 | 7800 | 46 | > 66 | 53.3 | Cmax [4]: 440 ng/mL; AUC(0-inf) [9]: 25.8 µM·h; CL/F [10]: 9 mL/min/kg; bioavailability [11]: 87%; Vdss (Canis familiaris): 0.32 L/kg; Drug metabolism (Rattus norvegicus): Not Active; inhibition (INH) [12]: Not Active; Cmax [13]: 10.2 µM
COc1ccc2c(c1)C=C1Cn3c-2c(C2CCCCC2)c2ccc(cc23)C(=O)NS(=O)(=O)N(C)CCCCCNC1=O | 32 | 27 | 130 | > 400 | 6320 | 341 | 6 | 70 | Cmax [4]: 30 ng/mL
CN1CCOCCN(C)S(=O)(=O)NC(=O)c2ccc3c(C4CCCCC4)c4n(c3c2)CC(=Cc2cc(F)ccc2-4)C1=O | 38 | 37 | 72 | > 250 | 6560 | 62 | 52 | 61.7 | Cmax [4]: 272 ng/mL
CN1CCOCCN(C)S(=O)(=O)NC(=O)c2ccc3c(C4CCCCC4)c(n(C)c3c2)-c2ccccc2OCC1=O |  |  | 190 |  | 1720 | 64 | 21 | 128 | 
COc1ccc2c(c1)C=C1Cn3c-2c(C2CCCCC2)c2ccc(cc23)C(=O)NS(=O)(=O)N(C)CCN(C)CCNC1=O |  |  | 550 | > 58 |  |  |  |  | 
COc1ccc2c(c1)C=C1Cn3c-2c(C2CCCCC2)c2ccc(cc23)C(=O)NS(=O)(=O)N(C)CCN2CCN(CC2)C1=O | 26 | 17 | 180 | > 170 | 299 | 108 | 3 | 157 | Cmax [4]: 6 ng/mL
COc1ccc2c(c1)C=C1Cn3c-2c(C2CCCCC2)c2ccc(cc23)C(=O)NS(=O)(=O)NCCN(C)CCNC1=O | 7 | 23 | 470 | > 68 |  |  |  |  | 
COc1ccc2c(c1)C1C[C@@]13Cn1c-2c(C2CCCCC2)c2ccc(cc21)C(=O)NS(=O)(=O)N(C)CCOCCN(C)C3=O (stereo not given in full) |  |  | 800 |  |  |  |  |  | 
COc1ccc2c(c1)C=C1Cn3c-2c(C2CCCCC2)c2ccc(cc23)C(=O)NS(=O)(=O)N(C)CCCCCCN(C)C1=O | 99 | 46 | 160 | 150 |  |  |  |  | 
